Assay results gathered from unrelated publications.
Compare with care: the assays were run in different laboratories.
Target: Wee1-like protein kinase (WEE1, Homo sapiens, UniProt P30291)

O=C(Nc1cnn(-c2csc(C(=O)NC3COC3)c2)c1)Nc1ccccc1Cl
remaining activity (enzyme activity, inhibitor; 5 µM): 124%

Nc1cnc(N2CCc3cc(S(=O)(=O)Nc4c(F)cc(Cl)cc4F)cc(N4CCCC4=O)c32)nc1
remaining binding (cell-free assay, competition with immobilised ligand; 1 µM): 72%

CC(C)(O)[C@H]1CC[C@H](Nc2ccc3ncc(-c4cccc(C(F)(F)F)c4)n3n2)CC1
remaining activity (enzyme activity, inhibitor; 1 µM): 87.3%

Cc1cnc(NC2CCOCC2)nc1-n1cnc(C(=O)NC(CN)c2cc(F)cc(Cl)c2)c1 (stereo not shown)
remaining activity (enzyme activity, inhibitor, radiometric; 1 µM): 101%

CC(C)(C)c1nc(-c2cccc(NS(=O)(=O)c3c(F)cccc3F)c2F)c(-c2ccnc(N)n2)s1
remaining activity (enzyme activity, inhibitor, radiometric; 1 µM): 91%

CCOCCn1cc(C(=O)Nc2ccc(-n3nc(-c4cccnc4)cc3C(F)(F)F)cn2)ccc1=O
remaining binding (cell-free assay, competition with immobilised ligand; 1 µM): 100%

CN1CC(Oc2cnc(C#N)cc2-c2ccn3nc(NC(=O)C4CC4)cc3c2)C1
inhibition (enzyme activity, inhibitor; 1 µM): 2%

C[C@H](NC(=O)c1cnc2n1[C@](C)(Cc1ccc(C#N)cc1)C(=O)N2c1cc(Cl)c(F)c(Cl)c1)C(=O)NC1(c2ccccn2)CC1
remaining binding (cell-free assay, competition with immobilised ligand; 1 µM): 100%

O=C1Nc2ccc(Cl)cc2C1=Cc1cc(Cl)c(O)c(Cl)c1
remaining signal (cell-free assay; 0.5 µM): 79.1%

CNc1cc(Oc2cc(C(=O)Nc3cc(N4CCN(C)CC4)cc(C(F)(F)F)c3)ccc2C)ncn1
inhibition (target engagement in cells, inhibitor, chemoproteomics; Huh-7; 1 µM): -10.9%

O=C1NC(=O)c2cc(Nc3ccc(F)cc3)c(Nc3ccc(F)cc3)cc21
remaining signal (cell-free assay; 0.5 µM): 99.6%

Cc1ccc(C(=O)Nc2ccc(CN3CCN(C)CC3)c(C(F)(F)F)c2)cc1C#Cc1cnc2cccnn12
remaining activity (enzyme activity, inhibitor; 23.5 nM): 100%

COc1cc2c(Nc3ccc(Br)cc3F)ncnc2cc1OCC1CCN(C)CC1
remaining signal (cell-free assay; 0.5 µM): 95.1%

CC1=C(C#N)[C@@H](c2ccc3[nH]nc(C)c3c2)C(C#N)=C(c2ccc(Cl)cc2)N1
remaining binding (cell-free assay, competition with immobilised ligand; 1 µM): 100%

CN(c1nccc(-c2cnn3ncccc23)n1)C1CC1
remaining binding (binding; 1 µM): 100%

Cc1ccc(Nc2nccc(N(C)c3ccc4c(C)n(C)nc4c3)n2)cc1S(N)(=O)=O
remaining activity (enzyme activity, inhibitor; 0.5 µM): 95.3%
